Data reported in PubChem BioAssay AID504383 (The Scripps Research Institute Molecular Screening Center, 2011).
About 1,200 (48%) of roughly 2,500 compounds were called active. The set was probably picked from earlier hits. The list shows a part of the results. A number with no mark means an inactive call.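 Rule for the calls: active = mean activation above the low control average plus 3 SD, as set in the primary screen (cut at about 12% in these data); inactive = the rest.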

molecular target: Troponin I, cardiac muscle (Homo sapiens) + Troponin T, cardiac muscle (Homo sapiens) + Troponin C, slow skeletal and cardiac muscles (Homo sapiens) (UniProt P19429+P45379+P63316); experiment: cardiac RTF calcium sensitivity activators, confirmation, biochemical, IANBD-TnC fluorescence, triplicate (AID 504383); settings: IANBD-labeled cardiac RTF, Ca2+ sensitivity fluorescence; at 7.2 µM; stronger effect = higher value; scaled from EC20 to saturating calcium; tested at EC20 calcium, 0.472 mM;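 note: 0% = DMSO at 0.472 mM calcium and 100% = DMSO at 2.9 mM calcium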
Summary of the method: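 Assay system: labelled regulated thin filaments / Timing: 15 min at 25 °C / Detection: fluorescence intensity of labelled filaments / Measure: fluorescence gain scaled between EC20 and EC100 calcium controls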

Row | SMILES | activation
1 | CC(=O)Nc1ccc2cc3ccc(NC(C)=O)cc3nc2c1 | 43% (active)
2 | Cc1cc(C)cc(C(=O)NC(CC(N)=O)c2ccc(N3CCCCCC3)c([N+](=O)[O-])c2)c1 (centres undefined) | 3.03%
3 | Cc1ccnc(NC(=O)c2ccc(Br)s2)c1 | 5.46%
4 | CC(O)Cc1cn([C@@H](CCCCN)C(=O)N2CCNCC2)nn1 (some centres undefined) | 2.6%
5 | COc1ccccc1NS(=O)(=O)c1cc(C(=O)NCCN2CCOCC2)ccc1Cl | 2.55%
6 | COC(=O)c1sccc1NC(=O)CSCC(=O)O | 0.67%
7 | COC(=O)Cn1c(C)c(/C=C/c2cc[n+](C)cc2)c2ccccc21 | 12.8% (active)
8 | COc1ccccc1-[n+]1c(C)cc(/C=C2\Sc3ccccc3N2C)cc1C | 12% (active)
9 | COc1ccc(C2NN=C(c3c[nH]c4ccccc34)C2O)cc1 (centres undefined) | 36.2% (active)
10 | CC(C)NC(=S)N/N=C/c1sc(N2CCCCC2)nc1-c1cccs1 | 11.2%
11 | Cc1cc2nc(C3CCCN(C(=O)NCc4ccccc4)C3)[nH]c2cc1C (centres undefined) | 35.4% (active)
12 | COc1ccc(CN2CCC(=O)N([C@H](CO)c3ccccc3)CC2)cc1 | 21.1% (active)
13 | COc1ccc2[nH]c3c(c2c1)CCNC3c1ccc([N+](=O)[O-])o1 (centres undefined) | 2.79%
14 | Cc1cc(S(=O)(=O)N2CCCC(C(=O)Nc3ccc(C(=O)O)cc3)C2)ccc1Cl (centres undefined) | 41.5% (active)
15 | Nc1c(C(=O)c2cccs2)sc2nsc(SCCN3CCCCC3)c12 | -1.4%
16 | CC1CCC(C(C)C)C(OC(=O)Cn2c(-c3ccccc3)[n+](C)c3ccccc32)C1 (centres undefined) | 10.7%
17 | O=C(COC(=O)c1cc(-c2cccc3ccccc23)nc2ccccc12)NC1CCS(=O)(=O)C1 (centres undefined) | 13.5% (active)
18 | CCN1/C(=C\C=C(C(C)=O)C(C)=O)Sc2ccccc21 | 9.03%
19 | N#C/C(=C\c1coc2ccc(O)cc2c1=O)C(=O)Nc1nc2ccccc2s1 | 12.6% (active)
20 | OCC[n+]1ccc(/C=C/c2c[nH]c3ccccc23)cc1 | 6.81%

Row | SMILES | activation
21 | COc1cccc(C2C(C#N)=C(N)Oc3cc(C)oc(=O)c32)c1OC (centres undefined) | 23% (active)
22 | O=C(C1=NN(c2ccccc2)C2C(=O)N(c3ccc(Cl)cc3)C(=O)C12)c1ccccc1 (centres undefined) | 2.79%
23 | O=S(=O)(c1ccccc1Cl)N1CCC(Cc2ccccc2)CC1 | 10.4%
24 | Cc1ccc(S(=O)(=O)N2CCOCC2)cc1C(=O)N1C(=O)c2cccc(N)c2C1=O | 8.84%
25 | O=C(O)c1ccccc1-c1ccc(/C=C2\SC(=O)N(c3ccccc3)C2=O)o1 | 9.01%
26 | O=C(O)c1cccc([N+](=O)[O-])c1C(=O)Nc1cccc2ccccc12 | 14.4% (active)
27 | COc1cc(/C=N\NC(=O)CC(=O)NCCc2ccccc2)ccc1O | 7.55%
28 | CCOc1ccc(C(=O)NC2CCN(C(=O)Nc3ccccc3OC)CC2)cc1 | 2.1%
29 | Cc1cc([N+](=O)[O-])nn1CC(=O)Nc1c(C)n(C)n(-c2ccccc2)c1=O | 8.97%
30 | Cc1cc2nc3c(=O)[nH]c(=O)[nH]c3nc2c([N+](=O)[O-])c1N | 2.96%
31 | Cn1cc(/C=C2\SC(=S)N(NC(=O)c3ccccc3)C2=O)c2ccccc21 | 40.9% (active)
32 | COc1ccc(CC(=O)N(C)Cc2cccc(F)c2)cc1S(=O)(=O)N1CCOCC1 | 12.3% (active)
33 | Cc1cc(C)c2nc(NC(=O)C3CCCO3)sc2c1 (centres undefined) | 36.3% (active)
34 | Cc1nnc(NC(=O)c2sc3nc(-c4cccs4)cc(C(F)(F)F)c3c2N)s1 | 9.99%
35 | Cc1ccc2nc3nc(NCC4CCCO4)c(C(=O)NC4CCCC4)cc3c(=O)n2c1 (centres undefined) | 12.9% (active)
36 | O=C(O)CCC(=O)NNC(=O)c1ccc(-c2ccccc2)cc1 | 104% (active)
37 | CCC[C@@H](CN1CCC[C@H]1CN1C(N)=NC[C@@H]1Cc1ccccc1)N1C[C@@H](Cc2ccccc2)N(CCCC2CCCC2)C1=N | 38.3% (active)
38 | Cc1ccc(N=C2NC(=O)/C(=C/c3cccnc3)S2)cc1C | 3.85%
39 | O=C1/C(=C/C=C/c2ccccc2)Oc2c1ccc(O)c2CN1CCN(CCO)CC1 | 126% (active)
40 | Cc1c(C(=O)NCc2ccco2)cccc1[N+](=O)[O-] | 11.7% (active)

Row | SMILES | activation
41 | COC(=O)C1=COC(C)C2CN3CCc4c([nH]c5ccccc45)C3CC12 (centres undefined) | 12.5% (active)
42 | Cc1ccc(C(=O)N(C)CC(=O)Nc2cccc(F)c2)cc1S(=O)(=O)N1CCCCC1 | 6.56%
43 | Cc1cccc(/C=N/NC(=O)C(C)Nc2cccc3ccccc23)n1 (centres undefined) | 46.1% (active)
44 | CC(C)(C)c1cc[n+](-c2[nH]c(=O)sc2/C=N/NC([S-])=Nc2ccccc2)cc1 | 5.34%
45 | COc1ccc(N/C=C2\C(=O)CCc3c2oc2cc(Cl)c(O)c(Cl)c32)cc1 | 47.7% (active)
46 | O=C(NCC1CCCO1)c1cccc2c1C(=O)c1ccc(N3CCC(Cc4ccccc4)CC3)cc1S2(=O)=O (centres undefined) | 4.73%
47 | CN1C(=O)c2cccc3c(N(C)C)ccc(c23)C1=O | 223% (active)
48 | COc1ccc(COc2cc(-c3cccc(OC)c3)nc3ccc(NC(=O)c4ccc(C)cc4)cc23)cc1 | 1.71%
49 | O=C1c2cccc3cc([N+](=O)[O-])cc(c23)C(=O)N1CCN1CCCC1 | 8.4%
50 | O=C(O)CN1C(=O)/C(=C/c2ccc(SCc3ccccc3)o2)SC1=S | 39.7% (active)
51 | CCN1C(=S)SC(=O)C1=C1C=C(C)N(Cc2ccco2)C(C)=C1 | 8.86%
52 | Cc1cc(=O)n2nc(N3CCCC3C(=O)Nc3ccc(C(C)C)cc3)sc2n1 (centres undefined) | 426% (active)
53 | CNc1c2cccc(C)c2nc2c(C(=O)NCCN(C)C)cccc12 | 0.42%
54 | CN(C)C(CNC(=O)c1cccc(S(=O)(=O)N(C)C)c1)c1ccccc1 (centres undefined) | 14.9% (active)
55 | O=C(NCCN1CCOCC1)c1ccccc1N1C(=O)[C@@H]2Cc3c([nH]c4ccccc34)C(c3ccc(F)cc3)N2C1=O (some centres undefined) | 4.51%
56 | C(=Cc1c[nH]c2ccccc12)c1nccc2ccccc12 | 16.3% (active)
57 | O=C(CSCc1ccco1)NC1CCCC1 | 13.6% (active)
58 | O=C(O)C1CCCCC1C(=O)Nc1ccc(-c2ccccc2)cc1 (centres undefined) | 8.12%
59 | O=C1S/C(=C\c2ccc(N3CCOCC3)o2)C(=O)N1Cc1c(F)cccc1Cl | 788% (active)
